From article PMC3062473 (ChemMedChem, 2010)

What was measured:
Caspase 5 = molecular target: T1, Caspase 5 (Homo sapiens, UniProt P51878); experiment: Reaction Biology caspase panel; format: biochemical
T1 sequence (P51878 137-327 limits assumed): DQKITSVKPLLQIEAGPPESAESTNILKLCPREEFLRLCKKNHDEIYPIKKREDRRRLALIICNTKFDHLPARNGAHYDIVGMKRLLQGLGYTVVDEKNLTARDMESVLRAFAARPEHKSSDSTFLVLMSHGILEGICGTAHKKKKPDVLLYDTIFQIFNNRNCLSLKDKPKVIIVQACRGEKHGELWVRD
T1 sequence (P51878 347-434 limits assumed): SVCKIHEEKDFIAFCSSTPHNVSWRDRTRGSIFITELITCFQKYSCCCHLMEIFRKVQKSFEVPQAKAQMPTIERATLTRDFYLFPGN

Caspase 6 = molecular target: T2, Caspase 6 (Homo sapiens, UniProt P55212); experiment: Reaction Biology caspase panel; format: biochemical
T2 sequence (P55212 24-179 limits assumed): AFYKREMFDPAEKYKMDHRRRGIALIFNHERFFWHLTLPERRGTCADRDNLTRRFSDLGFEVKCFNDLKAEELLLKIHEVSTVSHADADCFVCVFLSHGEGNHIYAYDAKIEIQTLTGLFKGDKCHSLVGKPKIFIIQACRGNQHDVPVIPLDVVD
T2 sequence (P55212 194-293 limits assumed): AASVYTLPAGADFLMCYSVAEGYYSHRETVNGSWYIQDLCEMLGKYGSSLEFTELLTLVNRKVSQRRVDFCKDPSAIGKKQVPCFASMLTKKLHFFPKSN

Microsomal stability = format: in vitro ADME, human; details: for microsomal CLint / half-life: human, liver microsomes; for half-life: Microsomal Stability t1/2, human liver microsomes
Summary of the method: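 Human microsomal stability, profiled by a contract lab alongside internal control compounds. Includes minus-NADPH and minus-compound control incubations.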

[1] = Plasma protein binding, equilibrium dialysis in 100% plasma; format: in vitro ADME, human; details: human, plasma (100%)
Caspase 7 = molecular target: T3, Caspase 7 (Homo sapiens, UniProt P55210); experiment: Reaction Biology caspase panel; format: biochemical
T3 sequence (P55210 24-198 limits assumed): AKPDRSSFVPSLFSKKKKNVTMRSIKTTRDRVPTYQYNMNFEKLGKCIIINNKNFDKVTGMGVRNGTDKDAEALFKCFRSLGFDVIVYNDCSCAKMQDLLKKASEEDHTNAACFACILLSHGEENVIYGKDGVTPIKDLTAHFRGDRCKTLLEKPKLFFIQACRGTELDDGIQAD
T3 sequence (P55210 207-303 limits assumed): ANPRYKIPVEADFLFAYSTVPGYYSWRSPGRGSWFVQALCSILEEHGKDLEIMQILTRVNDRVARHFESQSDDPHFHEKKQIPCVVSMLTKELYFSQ

Caspase 8 = Caspase 8 (Homo sapiens, UniProt Q14790); experiment: Reaction Biology caspase panel; format: biochemical
Chain of Caspase 8 (Q14790 217-374 limits assumed): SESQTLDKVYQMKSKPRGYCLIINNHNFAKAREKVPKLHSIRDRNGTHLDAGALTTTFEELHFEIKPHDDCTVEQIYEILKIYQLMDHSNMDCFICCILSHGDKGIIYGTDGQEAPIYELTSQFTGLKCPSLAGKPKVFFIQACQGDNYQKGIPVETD
Chain of Caspase 8 (Q14790 385-479 limits assumed): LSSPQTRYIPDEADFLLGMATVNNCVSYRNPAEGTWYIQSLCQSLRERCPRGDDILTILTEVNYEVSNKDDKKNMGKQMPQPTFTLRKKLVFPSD

Caspase 9 = molecular target: T4, Caspase 9 (Homo sapiens, UniProt P55211); experiment: Reaction Biology caspase panel; format: biochemical
T4 sequence (P55211 1-315 limits assumed): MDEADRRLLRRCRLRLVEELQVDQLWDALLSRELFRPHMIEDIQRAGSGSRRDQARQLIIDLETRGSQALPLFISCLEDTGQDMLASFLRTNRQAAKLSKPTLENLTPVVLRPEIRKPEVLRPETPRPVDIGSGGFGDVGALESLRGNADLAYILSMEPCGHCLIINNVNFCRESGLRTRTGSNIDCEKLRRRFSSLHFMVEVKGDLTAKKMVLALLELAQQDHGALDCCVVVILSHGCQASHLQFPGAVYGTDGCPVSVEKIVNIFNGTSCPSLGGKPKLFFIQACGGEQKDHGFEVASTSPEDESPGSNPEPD
T4 sequence (P55211 331-416 limits assumed): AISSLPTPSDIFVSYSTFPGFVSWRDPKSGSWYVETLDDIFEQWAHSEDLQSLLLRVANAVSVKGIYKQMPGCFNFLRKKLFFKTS

Caspase 10 = molecular target: T5, Caspase 10 (Homo sapiens, UniProt Q92851); experiment: Reaction Biology caspase panel; format: biochemical
T5 sequence (Q92851 220-415 limits assumed): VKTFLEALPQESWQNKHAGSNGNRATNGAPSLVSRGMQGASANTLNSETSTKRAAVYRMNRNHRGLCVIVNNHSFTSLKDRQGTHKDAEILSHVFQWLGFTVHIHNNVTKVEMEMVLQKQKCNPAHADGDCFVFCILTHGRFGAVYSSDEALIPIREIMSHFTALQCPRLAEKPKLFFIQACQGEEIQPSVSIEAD
T5 sequence (Q92851 416-521 limits assumed): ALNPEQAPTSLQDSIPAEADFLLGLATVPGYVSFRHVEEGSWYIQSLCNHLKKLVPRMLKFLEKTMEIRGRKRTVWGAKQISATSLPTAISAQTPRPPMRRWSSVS

caspase 1 [2] = molecular target: T6, caspase 1 (Homo sapiens, UniProt P29466); experiment: Reaction Biology caspase panel; format: biochemical
T6 sequence (P29466 120-297 limits assumed): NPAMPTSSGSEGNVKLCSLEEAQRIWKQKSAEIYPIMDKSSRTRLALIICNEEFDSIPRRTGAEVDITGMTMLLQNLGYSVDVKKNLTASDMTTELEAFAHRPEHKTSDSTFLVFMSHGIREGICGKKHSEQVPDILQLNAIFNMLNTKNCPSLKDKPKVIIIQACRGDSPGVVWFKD
T6 sequence (P29466 317-404 limits assumed): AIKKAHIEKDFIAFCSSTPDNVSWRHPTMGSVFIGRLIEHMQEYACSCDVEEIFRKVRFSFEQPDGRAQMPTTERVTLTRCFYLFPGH

Caspase 14 = molecular target: T7, Caspase 14 (Homo sapiens, UniProt P31944); experiment: Reaction Biology caspase panel; format: biochemical
T7 sequence (P31944 6-146 limits assumed): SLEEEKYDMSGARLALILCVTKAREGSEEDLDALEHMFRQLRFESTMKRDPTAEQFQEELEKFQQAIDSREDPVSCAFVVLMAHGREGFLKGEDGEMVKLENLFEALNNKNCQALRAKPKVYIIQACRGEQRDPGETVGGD
T7 sequence (P31944 153-242 limits assumed): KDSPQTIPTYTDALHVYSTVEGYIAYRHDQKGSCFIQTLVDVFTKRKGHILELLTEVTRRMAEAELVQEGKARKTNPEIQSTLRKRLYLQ

Caspase 4 = molecular target: T8, Caspase 4 (Homo sapiens, UniProt P49662); experiment: Reaction Biology caspase panel; format: biochemical
T8 sequence (P49662 81-270 limits assumed): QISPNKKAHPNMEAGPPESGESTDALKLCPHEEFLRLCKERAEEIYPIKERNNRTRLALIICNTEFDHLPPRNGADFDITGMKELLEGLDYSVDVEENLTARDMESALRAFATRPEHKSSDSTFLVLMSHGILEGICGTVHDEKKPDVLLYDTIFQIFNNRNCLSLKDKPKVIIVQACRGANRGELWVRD
T8 sequence (P49662 290-377 limits assumed): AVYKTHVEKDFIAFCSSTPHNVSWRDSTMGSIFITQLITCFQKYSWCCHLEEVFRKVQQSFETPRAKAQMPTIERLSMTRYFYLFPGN

[3] = Bi-directional Caco-2 permeability; format: in vitro ADME; details: human
Summary of the method: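 Contract-lab bidirectional Caco-2 permeability. Run as three separate experiments, each with two separate internal control groups.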

[4] = Aqueous degradation study by LCMS over 96 hours; format: physicochemical; details: for aqueous stability (in words): up to 96 hours
Caspase 3 = molecular target: T9, Caspase 3 (Homo sapiens, UniProt P42574); experiment: Reaction Biology caspase panel; format: biochemical
T9 sequence (P42574 29-175 limits assumed): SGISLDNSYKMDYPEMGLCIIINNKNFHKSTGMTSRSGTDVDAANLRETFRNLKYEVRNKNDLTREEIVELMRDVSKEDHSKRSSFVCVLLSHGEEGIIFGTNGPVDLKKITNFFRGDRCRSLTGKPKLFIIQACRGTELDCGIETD
T9 sequence (P42574 176-277 limits assumed): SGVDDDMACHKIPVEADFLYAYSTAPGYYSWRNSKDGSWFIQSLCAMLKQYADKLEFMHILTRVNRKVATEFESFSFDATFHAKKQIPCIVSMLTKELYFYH

caspase 1 [5] = molecular target: T6, caspase 1; experiment: Caspase 1 fluorescence assay, Ac-LEHD-AMC substrate, 2 nM enzyme; format: biochemical
Summary of the method: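 Compound added from DMSO as a 12-point duplicate titration (0.65 pM to 57.5 μM) and preincubated 15 min at RT. Then 5 μM Ac-LEHD-AMC final was added and the initial rate followed 20 min at RT (ex 340/em 450 nm). Percent inhibition was taken against median uninhibited and uncatalyzed controls, with a four-parameter Hill fit.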

Pgp = Pgp (Homo sapiens, UniProt P08183); experiment: Caco-2 permeability in the presence of verapamil; format: in vitro ADME; details: Caco-2 control experiment with verapamil
Chain of Pgp (P08183 whole entry): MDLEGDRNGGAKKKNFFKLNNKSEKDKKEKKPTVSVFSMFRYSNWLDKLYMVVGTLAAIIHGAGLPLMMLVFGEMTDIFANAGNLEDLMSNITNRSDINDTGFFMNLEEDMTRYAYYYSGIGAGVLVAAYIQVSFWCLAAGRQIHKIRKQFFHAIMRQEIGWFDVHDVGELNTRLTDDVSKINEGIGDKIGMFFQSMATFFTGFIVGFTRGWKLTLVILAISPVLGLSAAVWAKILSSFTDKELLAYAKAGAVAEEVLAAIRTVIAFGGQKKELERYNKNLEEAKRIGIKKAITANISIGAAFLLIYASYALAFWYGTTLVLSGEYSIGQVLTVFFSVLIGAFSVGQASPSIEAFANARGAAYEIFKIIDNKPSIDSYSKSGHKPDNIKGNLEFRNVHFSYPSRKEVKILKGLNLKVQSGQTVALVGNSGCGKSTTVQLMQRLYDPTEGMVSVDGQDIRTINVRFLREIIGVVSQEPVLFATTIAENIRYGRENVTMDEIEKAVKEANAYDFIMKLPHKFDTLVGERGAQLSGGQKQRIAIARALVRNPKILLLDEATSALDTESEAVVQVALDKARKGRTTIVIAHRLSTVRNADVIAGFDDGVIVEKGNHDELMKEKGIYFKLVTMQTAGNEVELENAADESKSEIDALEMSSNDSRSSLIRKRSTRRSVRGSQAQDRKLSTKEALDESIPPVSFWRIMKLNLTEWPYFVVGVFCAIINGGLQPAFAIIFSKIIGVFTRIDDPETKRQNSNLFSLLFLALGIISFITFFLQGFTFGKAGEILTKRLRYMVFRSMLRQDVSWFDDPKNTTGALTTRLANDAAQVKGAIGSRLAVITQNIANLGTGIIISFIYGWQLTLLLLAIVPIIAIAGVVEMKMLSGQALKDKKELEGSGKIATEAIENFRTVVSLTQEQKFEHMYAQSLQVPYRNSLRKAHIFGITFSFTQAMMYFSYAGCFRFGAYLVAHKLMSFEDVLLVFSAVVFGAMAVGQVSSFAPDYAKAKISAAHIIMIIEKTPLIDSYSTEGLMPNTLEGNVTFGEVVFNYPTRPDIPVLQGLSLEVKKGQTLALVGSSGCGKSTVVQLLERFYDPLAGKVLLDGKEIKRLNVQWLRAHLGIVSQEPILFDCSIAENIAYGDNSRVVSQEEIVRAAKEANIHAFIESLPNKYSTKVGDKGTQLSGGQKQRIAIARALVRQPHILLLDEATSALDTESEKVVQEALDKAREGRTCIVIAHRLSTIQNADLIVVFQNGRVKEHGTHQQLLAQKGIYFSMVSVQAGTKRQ

IC50 (Caspase 5) [nM]	IC50 (Caspase 6) [nM]	microsomal CLint (Microsomal stability) [µL/min/mg]	half-life (Microsomal stability) [h]	fraction unbound [1]	IC50 (Caspase 7) [nM]	IC50 (Caspase 8) [nM]	IC50 (Caspase 9) [nM]	IC50 (Caspase 10) [nM]	IC50 (caspase 1 [2]) [nM]	IC50 (Caspase 14) [nM]	IC50 (Caspase 4) [nM]	Papp A→B [3] [×10⁻⁶ cm/s]	Papp B→A [3] [×10⁻⁶ cm/s]	aqueous stability (in words) ([4]; acidic (pH 2))	aqueous stability (in words) ([4]; basic (pH 8))	aqueous stability (in words) ([4]; neutral (pH 7))	IC50 (Caspase 3) [nM]	IC50 (caspase 1 [5]) [nM]	substrate for Pgp efflux (Pgp)	Structure (SMILES)	further results
3.6	> 10000	10.3	2.23	0.431	> 10000	25.2	2.17	89.7	0.023	801	13.8	0.144	0.06	moderate to good	exceedingly stable	moderate to good	> 10000	0.316		CC(C)(C)[C@H](NC(=O)c1ccc(N)c(Cl)c1)C(=O)N1CCC[C@H]1C(=O)N[C@H](C#N)CC(=O)O [Compound 4, (S)-3-((S)-1-((S)-2-(4-amino-3-chlorobenzamido)-3,3-dimethylbutanoyl)pyrrolidine-2-carboxamido)-3-cyanopropanoic acid]	degradation ([4]; acidic (pH 2), after 72 hours): 50%; degradation ([4]; neutral (pH 7), after 72 hours): 50%; Ki (caspase 1 [5]): 0.4 nM
		0.147		0.006								0.797	32.7			moderate degradation			substrates for Pgp efflux	CCO[C@@H]1OC(=O)C[C@@H]1NC(=O)[C@@H]1CCCN1C(=O)[C@@H](NC(=O)c1ccc(N)c(Cl)c1)C(C)(C)C [Compound 1, reference compound]	Microsomal Stability t1/2 (Microsomal stability; human liver microsomes, listed as VX-765): 157.2 h; degradation ([4]; pH 2, after 3.5 hours): 40%; compound decomposed ([4]; water (pH 7), after 48 hours): over 50%
1570	> 10000	27.4	0.845	0.071	> 10000	> 10000	1610	> 10000	43.4	> 10000	> 10000	0.445	9.59	exceptionally stable		exceptionally stable	> 10000	145	substrates for Pgp efflux	CCOC(=O)C[C@@H](C#N)NC(=O)[C@@H]1CCCN1C(=O)[C@@H](NC(=O)c1ccc(N)c(Cl)c1)C(C)(C)C [Compound 3, (S)-ethyl 3-((S)-1-((S)-2-(4-amino-3-chlorobenzamido)-3,3-dimethylbutanoyl)pyrrolidine-2-carboxamido)-3-cyanopropanoate]	degradation in liver microsomes without NADPH (Microsomal stability; without NADPH as a cofactor): slight degree of degradation; degradation (in words) ([4]; basic (pH 8), after 22 hours): fully degraded
1300	> 10000	9.38	2.47	0.243	> 10000	> 10000	91.5	> 10000	2.58	> 10000	1380	0.13	0.193	resistant to degradation	resistant to degradation	resistant to degradation	> 10000	20.4		CC(C)(C)[C@H](NC(=O)c1ccc(N)c(Cl)c1)C(=O)N1CCC[C@H]1C(=O)N[C@H](C#N)Cc1nnn[nH]1 [Compound 16, (S)-1-((S)-2-(4-amino-3-chlorobenzamido)-3,3-dimethylbutanoyl)-N-((S)-1-cyano-2-(1H-tetrazol-5-yl)ethyl)pyrrolidine-2-carboxamide]	
	122				3.54															CC(=O)N[C@@H](CC(=O)O)C(=O)N[C@@H](CCC(=O)O)C(=O)N[C@H](C(=O)N[C@H](C=O)CC(=O)O)C(C)C [Ac-DEVD-CHO, reference compound]	
